Test results from ChEMBL document CHEMBL2163232, “4-Phenyl-7-azaindoles as potent, selective and bioavailable IKK2 inhibitors demonstrating good in vivo efficacy” (Bioorg Med Chem Lett, 2012).
≈ marks a conversion by molar mass, not a printed value. Calls of active or inactive are those of the source. The rule behind the calls is not given here.

Legend:
[1] = target: T1, Inhibitor of nuclear factor kappa-B kinase subunit alpha (Homo sapiens, UniProt O15111); test: Inhibition of IKK1 in presence of 1 uM ATP
T1 sequence (O15111 whole entry): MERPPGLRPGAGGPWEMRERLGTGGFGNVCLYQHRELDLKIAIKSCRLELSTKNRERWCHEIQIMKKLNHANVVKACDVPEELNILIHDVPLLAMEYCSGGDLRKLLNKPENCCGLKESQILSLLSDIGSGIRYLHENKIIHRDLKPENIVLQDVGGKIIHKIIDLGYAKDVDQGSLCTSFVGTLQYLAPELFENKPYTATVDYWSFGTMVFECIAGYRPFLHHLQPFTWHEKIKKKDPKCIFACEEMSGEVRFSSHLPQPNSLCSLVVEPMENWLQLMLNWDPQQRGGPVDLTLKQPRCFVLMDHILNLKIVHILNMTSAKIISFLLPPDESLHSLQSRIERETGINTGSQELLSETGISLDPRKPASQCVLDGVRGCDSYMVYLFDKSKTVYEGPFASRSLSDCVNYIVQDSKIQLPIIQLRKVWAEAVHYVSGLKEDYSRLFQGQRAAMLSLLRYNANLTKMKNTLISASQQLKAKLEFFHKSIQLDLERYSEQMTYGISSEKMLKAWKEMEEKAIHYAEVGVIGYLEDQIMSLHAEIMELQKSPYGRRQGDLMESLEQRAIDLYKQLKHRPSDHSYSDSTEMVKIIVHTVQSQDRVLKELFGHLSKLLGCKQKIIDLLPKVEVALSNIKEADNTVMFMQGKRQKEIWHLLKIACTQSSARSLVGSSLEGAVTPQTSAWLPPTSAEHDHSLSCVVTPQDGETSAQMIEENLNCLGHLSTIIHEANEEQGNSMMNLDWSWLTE

[2] = target: T2, Inhibitor of nuclear factor kappa-B kinase subunit beta (Homo sapiens, UniProt O14920); test: Inhibition of IKK2 in presence of 1 uM ATP
T2 sequence (O14920 whole entry): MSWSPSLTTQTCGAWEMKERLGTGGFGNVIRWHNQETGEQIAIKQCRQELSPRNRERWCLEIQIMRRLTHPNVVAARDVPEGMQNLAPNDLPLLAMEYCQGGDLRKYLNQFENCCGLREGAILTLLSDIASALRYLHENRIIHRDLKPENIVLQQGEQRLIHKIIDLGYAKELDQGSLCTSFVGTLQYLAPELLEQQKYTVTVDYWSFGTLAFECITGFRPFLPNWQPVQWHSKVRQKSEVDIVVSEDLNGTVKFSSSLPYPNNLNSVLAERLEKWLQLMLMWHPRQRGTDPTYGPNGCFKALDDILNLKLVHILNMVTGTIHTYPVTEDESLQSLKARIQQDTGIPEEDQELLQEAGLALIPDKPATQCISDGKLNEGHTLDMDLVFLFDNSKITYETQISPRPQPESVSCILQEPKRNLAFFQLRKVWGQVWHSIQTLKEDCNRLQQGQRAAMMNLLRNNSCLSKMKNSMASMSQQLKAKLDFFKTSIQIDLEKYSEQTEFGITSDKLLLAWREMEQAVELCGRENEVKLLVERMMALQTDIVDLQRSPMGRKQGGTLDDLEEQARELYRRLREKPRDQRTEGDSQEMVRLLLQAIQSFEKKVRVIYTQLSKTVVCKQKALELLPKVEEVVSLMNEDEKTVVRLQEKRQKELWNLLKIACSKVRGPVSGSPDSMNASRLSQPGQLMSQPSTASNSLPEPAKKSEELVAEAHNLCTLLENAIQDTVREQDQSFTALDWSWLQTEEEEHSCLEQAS

Blood [3] = test: Inhibition of LPS-stimulated TNFalpha production in human Whole blood; format: functional, tissue-based
Albumin = Albumin (Homo sapiens, UniProt P02768); test: Binding affinity to human serum albumin; format: ADME; conditions: isolated protein
Chain of Albumin (P02768 whole entry): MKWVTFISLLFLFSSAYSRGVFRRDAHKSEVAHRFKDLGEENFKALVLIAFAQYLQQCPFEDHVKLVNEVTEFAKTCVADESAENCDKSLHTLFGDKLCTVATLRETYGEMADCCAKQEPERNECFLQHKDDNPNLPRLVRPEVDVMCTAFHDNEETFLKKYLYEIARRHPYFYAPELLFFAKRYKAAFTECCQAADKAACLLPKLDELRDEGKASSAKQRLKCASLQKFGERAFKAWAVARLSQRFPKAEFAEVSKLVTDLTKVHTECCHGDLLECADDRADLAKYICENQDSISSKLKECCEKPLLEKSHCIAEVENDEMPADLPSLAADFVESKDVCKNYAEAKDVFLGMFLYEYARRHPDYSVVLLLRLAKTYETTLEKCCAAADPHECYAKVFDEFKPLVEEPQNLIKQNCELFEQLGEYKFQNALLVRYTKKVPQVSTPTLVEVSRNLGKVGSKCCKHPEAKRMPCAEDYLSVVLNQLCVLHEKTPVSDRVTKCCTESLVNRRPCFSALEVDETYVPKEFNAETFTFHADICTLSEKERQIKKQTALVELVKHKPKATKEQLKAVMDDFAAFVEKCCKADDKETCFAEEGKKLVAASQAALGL

[4] = target: T2, Inhibitor of nuclear factor kappa-B kinase subunit beta; test: Inhibition of IKK2 in human A549 cells assessed as inhibition of TNFalpha-induced NFKB activation; format: cell-based
[5] = Half life in rat at 1 mg/kg, iv; format: ADME, organism-based; set-up: dose 1 mg/kg, route intravenous; conditions: in vivo
Procedure, shortened: (§1)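 Rat pharmacokinetics: 1 mg/kg given IV (n = 2) or orally (n = 1); clearance derived from the IV arm.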

[6] = Oral bioavailability in rat at 1 mg/kg; format: ADME, organism-based; conditions: in vivo; procedure, shortened: as §1
[7] = Clearance in rat at 1 mg/kg, iv; format: ADME, organism-based; set-up: dose 1 mg/kg, route intravenous; conditions: in vivo; procedure, shortened: as §1
Cytochrome P450 2D6 = Cytochrome P450 2D6 (Homo sapiens, UniProt P10635); test: inhibition of CYP2D6; format: ADME
Chain of Cytochrome P450 2D6 (P10635 whole entry): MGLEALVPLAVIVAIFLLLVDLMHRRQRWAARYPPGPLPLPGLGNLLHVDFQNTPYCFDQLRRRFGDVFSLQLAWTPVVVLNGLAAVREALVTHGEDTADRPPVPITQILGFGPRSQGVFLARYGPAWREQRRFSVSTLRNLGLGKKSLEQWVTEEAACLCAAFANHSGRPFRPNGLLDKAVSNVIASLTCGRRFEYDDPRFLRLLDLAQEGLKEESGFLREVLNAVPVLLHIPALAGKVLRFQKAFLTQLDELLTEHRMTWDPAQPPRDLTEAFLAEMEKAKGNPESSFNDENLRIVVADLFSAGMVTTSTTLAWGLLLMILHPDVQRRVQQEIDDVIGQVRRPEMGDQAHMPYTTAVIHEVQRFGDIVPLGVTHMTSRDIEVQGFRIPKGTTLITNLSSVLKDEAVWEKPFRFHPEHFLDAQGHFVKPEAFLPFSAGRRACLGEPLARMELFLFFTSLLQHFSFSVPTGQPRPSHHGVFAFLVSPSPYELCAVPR

[8] = Fraction unbound in human plasma; format: ADME, cell-free
[9] = Plasma protein binding in rat; format: ADME, cell-free; conditions: read-out: PPB (converted)
Cytochrome P450 1A2 = target: T3, Cytochrome P450 1A2 (Homo sapiens, UniProt P05177); test: inhibition of CYP1A2; format: ADME
T3 sequence (P05177 whole entry): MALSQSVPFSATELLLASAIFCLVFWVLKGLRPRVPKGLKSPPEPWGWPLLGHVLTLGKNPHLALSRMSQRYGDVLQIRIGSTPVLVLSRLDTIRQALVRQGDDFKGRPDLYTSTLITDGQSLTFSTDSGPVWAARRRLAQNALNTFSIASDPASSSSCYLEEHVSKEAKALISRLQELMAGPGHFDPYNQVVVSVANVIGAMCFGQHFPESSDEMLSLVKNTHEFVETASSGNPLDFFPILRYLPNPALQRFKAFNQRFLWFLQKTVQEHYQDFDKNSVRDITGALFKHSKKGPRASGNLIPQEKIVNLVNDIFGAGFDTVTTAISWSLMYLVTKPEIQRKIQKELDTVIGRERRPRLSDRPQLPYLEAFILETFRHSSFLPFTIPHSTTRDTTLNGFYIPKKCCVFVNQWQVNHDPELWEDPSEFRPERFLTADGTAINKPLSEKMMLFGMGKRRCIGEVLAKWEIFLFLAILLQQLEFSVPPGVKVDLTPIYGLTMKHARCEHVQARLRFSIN

Hepatocyte [10] = test: Intrinsic clearance in human hepatocytes; format: ADME, cell-based, Liver
[11] = Plasma protein binding in human; format: ADME, cell-free; conditions: read-out: PPB (converted)
[12] = Aqueous solubility of the compound; format: physicochemical; conditions: aqueous solution
Blood [13] = test: Inhibition of LPS-stimulated TNFalpha production in rat Whole blood; format: functional, tissue-based
Rattus norvegicus [14] = test: Antiinflammatory activity in po dosed Lewis rat assessed as inhibition of LPS-induced neutrophil lung infiltration compound administered 30 mins before LPS challenge relative to vehicle-treated control; format: functional
Procedure, shortened: (§2)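 Male Lewis rats (n = 4 per group, vehicle included) dosed orally at 10, 30 and 100 µmol/kg in 2% DMSO/0.5% methylcellulose with NaOH, 30 min before 20 min exposure to aerosolized 0.1 mg/ml E. coli 026:B6 LPS. Neutrophils in BAL fluid counted 4 h post-LPS by differential (Diff-Quick) and haemocytometer counts. Results given as % inhibition versus vehicle, ED50 derived; ANOVA with Dunnett's test.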

Hepatocyte [15] = test: Intrinsic clearance in rat hepatocytes; format: ADME, cell-based, Liver
[16] = Volume of distribution in rat; format: ADME, organism-based; conditions: in vivo; procedure, shortened: as §1
Cytochrome P450 3A4 = Cytochrome P450 3A4 (Homo sapiens, UniProt P08684); test: inhibition of CYP3A4; format: ADME
Chain of Cytochrome P450 3A4 (P08684 whole entry): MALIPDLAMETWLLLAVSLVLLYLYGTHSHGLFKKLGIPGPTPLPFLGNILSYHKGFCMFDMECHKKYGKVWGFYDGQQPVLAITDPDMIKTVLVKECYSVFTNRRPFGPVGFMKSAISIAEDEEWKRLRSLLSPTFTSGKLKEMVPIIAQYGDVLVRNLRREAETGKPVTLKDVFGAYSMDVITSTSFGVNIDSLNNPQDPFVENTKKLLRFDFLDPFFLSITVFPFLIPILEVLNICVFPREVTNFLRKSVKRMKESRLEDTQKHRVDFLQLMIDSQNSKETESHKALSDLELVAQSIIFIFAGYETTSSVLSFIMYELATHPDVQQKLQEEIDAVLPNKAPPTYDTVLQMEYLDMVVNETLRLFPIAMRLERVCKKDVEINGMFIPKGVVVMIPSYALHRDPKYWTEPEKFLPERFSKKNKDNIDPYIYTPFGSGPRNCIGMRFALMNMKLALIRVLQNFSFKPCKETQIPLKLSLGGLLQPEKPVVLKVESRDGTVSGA

[17] = target: Voltage-gated inwardly rectifying potassium channel KCNH2 (Homo sapiens, UniProt Q12809); test: Inhibition of human ERG
Chain of Voltage-gated inwardly rectifying potassium channel KCNH2 (Q12809 whole entry): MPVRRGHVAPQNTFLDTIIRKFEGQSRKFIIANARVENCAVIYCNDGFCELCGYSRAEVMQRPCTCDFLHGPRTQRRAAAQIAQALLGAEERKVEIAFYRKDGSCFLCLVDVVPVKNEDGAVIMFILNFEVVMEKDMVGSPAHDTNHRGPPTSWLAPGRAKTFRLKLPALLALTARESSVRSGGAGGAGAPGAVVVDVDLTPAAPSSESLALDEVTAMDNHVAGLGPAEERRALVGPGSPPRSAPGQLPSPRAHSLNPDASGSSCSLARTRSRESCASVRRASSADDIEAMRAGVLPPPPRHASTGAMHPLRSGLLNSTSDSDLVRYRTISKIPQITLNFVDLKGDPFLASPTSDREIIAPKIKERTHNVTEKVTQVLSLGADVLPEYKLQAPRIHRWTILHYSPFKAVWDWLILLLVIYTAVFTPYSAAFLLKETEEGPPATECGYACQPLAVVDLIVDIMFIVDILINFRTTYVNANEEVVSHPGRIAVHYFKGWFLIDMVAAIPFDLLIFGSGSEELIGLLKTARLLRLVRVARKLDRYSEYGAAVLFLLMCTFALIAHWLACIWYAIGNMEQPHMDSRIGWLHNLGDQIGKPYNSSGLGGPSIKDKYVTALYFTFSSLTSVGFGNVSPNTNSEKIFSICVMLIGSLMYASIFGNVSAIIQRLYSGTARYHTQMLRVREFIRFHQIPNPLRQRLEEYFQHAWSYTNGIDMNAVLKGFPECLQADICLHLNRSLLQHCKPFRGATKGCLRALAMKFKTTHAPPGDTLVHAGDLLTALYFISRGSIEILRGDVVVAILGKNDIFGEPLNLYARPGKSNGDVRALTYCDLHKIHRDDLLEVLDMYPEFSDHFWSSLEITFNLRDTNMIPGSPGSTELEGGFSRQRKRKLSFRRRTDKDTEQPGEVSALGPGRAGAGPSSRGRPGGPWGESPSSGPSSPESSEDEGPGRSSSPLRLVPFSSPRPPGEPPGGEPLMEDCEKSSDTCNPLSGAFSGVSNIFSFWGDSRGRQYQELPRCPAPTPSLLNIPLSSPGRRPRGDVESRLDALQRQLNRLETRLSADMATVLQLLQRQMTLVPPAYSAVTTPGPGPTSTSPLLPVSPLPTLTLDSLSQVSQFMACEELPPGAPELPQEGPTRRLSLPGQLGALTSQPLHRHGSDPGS

Cytochrome P450 2C9 = Cytochrome P450 2C9 (Homo sapiens, UniProt P11712); test: inhibition of CYP2C9; format: ADME
Chain of Cytochrome P450 2C9 (P11712 whole entry): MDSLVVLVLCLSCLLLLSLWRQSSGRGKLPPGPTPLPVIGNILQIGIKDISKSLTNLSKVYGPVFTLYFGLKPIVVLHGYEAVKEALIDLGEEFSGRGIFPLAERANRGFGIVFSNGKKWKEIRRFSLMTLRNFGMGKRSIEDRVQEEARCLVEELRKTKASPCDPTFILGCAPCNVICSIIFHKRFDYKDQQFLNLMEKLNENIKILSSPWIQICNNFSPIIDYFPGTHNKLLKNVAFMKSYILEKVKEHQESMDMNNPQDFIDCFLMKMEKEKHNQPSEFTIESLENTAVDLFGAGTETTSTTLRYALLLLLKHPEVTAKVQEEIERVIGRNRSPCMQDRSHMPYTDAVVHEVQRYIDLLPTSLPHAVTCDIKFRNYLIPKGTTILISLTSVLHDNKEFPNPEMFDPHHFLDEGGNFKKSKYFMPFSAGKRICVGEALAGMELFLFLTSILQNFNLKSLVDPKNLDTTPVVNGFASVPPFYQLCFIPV

Rattus norvegicus [18] = test: Antiinflammatory activity in Lewis rat assessed as inhibition of LPS-induced neutrophil lung infiltration at 30 umol/kg, po administered 30 mins before LPS challenge relative to vehicle-treated control; format: functional, organism-based; procedure, shortened: as §2

SMILES | IC50 [1] [nM] | IC50 [2] [nM] | IC50 (Blood [3]) [nM] | other results
O=S1(=O)CCC(NS(=O)(=O)c2ccc(-c3ccnc4[nH]c(C5CCNCC5)cc34)cc2)CC1 | 31.6 | 15.8 | 631 | –
Cc1cc2c(-c3ccc(S(=O)(=O)N(C)CCO)cc3)ccnc2[nH]1 | – | – | 3160 | Activity (Albumin): 91%; IC50 [4]: 794 nM
Cc1cc2c(-c3ccc(S(=O)(=O)NCC(C)(C)O)cc3)ccnc2[nH]1 | 200 | 10 | 1000 | half-life [5]: 36 min; bioavailability [6]: 32%; clearance [7]: 70 mL/min/kg
O=S1(=O)CCC(NS(=O)(=O)c2ccc(-c3ccnc4[nH]c(Cn5ccnn5)cc34)cc2)CC1 | 50.1 | 15.8 | 1260 | –
Cc1cc2c(-c3ccc(S(=O)(=O)NC4CCS(=O)(=O)CC4)cn3)ccnc2[nH]1 | 79.4 | 79.4 | 1000 | –
CC(C)(C)c1cc2c(-c3ccc(S(=O)(=O)NCCO)cc3)ccnc2[nH]1 | 794 | 20 | 1000 | –
Cc1cc2c(-c3ccc(S(=O)(=O)NC4CCS(=O)(=O)CC4)cc3)ccnc2[nH]1 | – | – | 398 | –
O=S(=O)(NCCO)c1ccc(-c2ccnc3[nH]c(C4CC4)cc23)cc1 | 200 | 7.94 | 1260 | IC50 (Cytochrome P450 2D6): > 10000 nM; fraction unbound [8]: 0.07; fraction unbound [9]: 0.024; IC50 (Cytochrome P450 1A2): > 10000 nM; CLH (Hepatocyte [10]): < 1 mL/min/g; fraction unbound [11]: 0.066; solubility [12]: 64 µM (≈ 22.9 µg/mL); IC50 (Blood [13]): 6310 nM; ED50 (Rattus norvegicus [14]): 28.2 µmol/kg; inhibition (Rattus norvegicus [14]): Dose-dependent effect; half-life [5]: 36 min; bioavailability [6]: 49%; CLH (Hepatocyte [15]): < 1 mL/min/g; Vd [16]: 0.6 L/kg; IC50 (Cytochrome P450 3A4): > 10000 nM; IC50 [17]: > 50100 nM; IC50 (Cytochrome P450 2C9): 7000 nM; inhibition (Rattus norvegicus [18]): Active; clearance [7]: 13 mL/min/kg; IC50 [4]: 200 nM
C[C@@H](CO)NS(=O)(=O)c1ccc(-c2ccnc3[nH]c(C(F)(F)F)cc23)cc1 | 316 | 20 | 1260 | half-life [5]: 192 min; bioavailability [6]: 83%; clearance [7]: 7 mL/min/kg
Cc1cc2c(-c3ncc(S(=O)(=O)NC4CCS(=O)(=O)CC4)cn3)ccnc2[nH]1 | 158 | 794 | 3160 | –
CCc1cc2c(-c3ccc(S(=O)(=O)NC4CCS(=O)(=O)CC4)cc3)ccnc2[nH]1 | 6.31 | 5.01 | 398 | –
CC(C)c1cc2c(-c3ccc(S(=O)(=O)NCCO)cc3)ccnc2[nH]1 | 398 | 7.94 | 1580 | half-life [5]: 27 min; bioavailability [6]: 18%; Vd [16]: 0.8 L/kg; clearance [7]: 39 mL/min/kg
CC(C)c1cc2c(-c3ccc(S(=O)(=O)NC4CCS(=O)(=O)CC4)cc3)ccnc2[nH]1 | 6.31 | 6.31 | 251 | –
Cc1cc2c(-c3ccc(S(=O)(=O)NCCO)cc3)ccnc2[nH]1 | – | – | 2510 | –
Cc1cc2c(-c3ccc(S(=O)(=O)NC4CCS(=O)(=O)CC4)nc3)ccnc2[nH]1 | 7.94 | 12.6 | 398 | –
C[C@@H](CO)NS(=O)(=O)c1ccc(-c2ccnc3[nH]c(C4CC4)cc23)cc1 | 251 | 7.94 | 501 | half-life [5]: 54 min; bioavailability [6]: 29%; clearance [7]: 15 mL/min/kg
O=S(=O)(NCCO)c1ccc(-c2ccnc3[nH]c(C(F)(F)F)cc23)cc1 | 200 | 15.8 | 2510 | –
CC(C)(C)c1cc2c(-c3ccc(S(=O)(=O)NC4CCS(=O)(=O)CC4)cc3)ccnc2[nH]1 | 25.1 | 7.94 | 631 | –
O=S1(=O)CCC(NS(=O)(=O)c2ccc(-c3ccnc4[nH]c(C5CC5)cc34)cc2)CC1 | 6.31 | 3.98 | 251 | –
CN(C)Cc1cc2c(-c3ccc(S(=O)(=O)NC4CCS(=O)(=O)CC4)cc3)ccnc2[nH]1 | 100 | 20 | 1260 | –
CC(C)(O)CNS(=O)(=O)c1ccc(-c2ccnc3[nH]c(C4CC4)cc23)cc1 | 316 | 6.31 | 1000 | half-life [5]: 42 min; bioavailability [6]: 100%; clearance [7]: 14 mL/min/kg
